IC50 data for 21 molecules are collected here from ChEMBL document CHEMBL4152192, “Synthesis and anticancer activity evaluation of novel azacalix[2]arene[2]pyrimidines” (Eur J Med Chem, 2018).

In one test the test system is A549. Kind of test: Antiproliferative activity against human A549 cells after 72 hrs by CCK-8 assay. Format: functional, cell-based. The settings on record: A549, 72 h. In a few lines: (§1)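 Cells seeded at 5 × 10³/well; A549, MCF7 and SH-SY5Y grown in DMEM, CNE and L-02 in RPMI-1640 (10% FBS, pen/strep, 37 °C, 5% CO₂). Compounds in DMSO, diluted in medium; 72 h exposure versus DMSO vehicle. CCK-8 absorbance read at 450 nm; viability taken as treated/control absorbance, IC₅₀ from curve fit. Triplicate wells, three independent experiments.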
In general terms: Formazan colour is commonly taken as a measure of viable cells.

For another test, the system named is CNE. Kind of test: Antiproliferative activity against human CNE cells after 72 hrs by CCK-8 assay. The format is functional, cell-based. In a few lines: as §1
For another test, the system named is SH-SY5Y. Kind of test: Antiproliferative activity against human SH-SY5Y cells after 72 hrs by CCK-8 assay. The format is functional, cell-based. In a few lines:
as §1

In another test the test system is MCF7. Kind of test: Antiproliferative activity against human MCF7 cells after 72 hrs by CCK-8 assay. Format: functional, cell-based. The settings on record: MCF7, 72 h. In a few lines: as §1
The subject of a further test is L02. Kind of test: Antiproliferative activity against human L02 cells after 72 hrs by CCK-8 assay. Format: cell-based. The settings on record: L02, 72 h. In a few lines:
as §1

Take `COc1cccc2c1C(=O)c1c(O)c3c(c(O)c1C2=O)C[C@@](O)(C(=O)CO)C[C@@H]3O[C@H]1C[C@H](N)[C@H](O)[C@H](C)O1` [DOXORUBICIN]: the IC50 was determined as 0.63 µM with A549; 0.22 µM in the test with CNE; 0.89 µM in the test with SH-SY5Y; 0.48 µM in the test with MCF7; 0.88 µM in the test on L02.
As for `CC(C)S(=O)(=O)c1ccc2cc1Nc1ncc(Cl)c(n1)Nc1ccc(S(=O)(=O)C(C)C)c(c1)Nc1ncc(Cl)c(n1)N2`, the IC50 in the test on A549, with CNE, in the test on SH-SY5Y, in the test on MCF7 and in the test on L02 was greater than 50 µM each time.
`Cc1cnc2nc1Nc1cc(cc(N3CCCC3)c1)Nc1ncc(C)c(n1)Nc1cc(cc(N3CCCC3)c1)N2`: the IC50 in the test with A549 is 4.25 µM; in the test on CNE it was greater than 50 µM; in the test with SH-SY5Y it was 7.21 µM; with MCF7, 4.9 µM; in the test on L02, 30.8 µM.
The like results for `Fc1cnc2nc1Nc1cc(cc(C(F)(F)F)c1)Nc1ncc(F)c(n1)Nc1cc(cc(C(F)(F)F)c1)N2` were, in that order, greater than 50 µM, greater than 50 µM, greater than 50 µM, greater than 50 µM and greater than 50 µM.
Take `Cc1cnc2nc1Nc1cc(cc(N3CCOCC3)c1)Nc1ncc(C)c(n1)Nc1cc(cc(N3CCOCC3)c1)N2`: the IC50 in the test with A549, in the test with CNE, with SH-SY5Y, in the test on MCF7 and with L02 was greater than 50 µM in each case.
As for `Cc1cnc2nc1Nc1cc(cc(C(F)(F)F)c1)Nc1ncc(C)c(n1)Nc1cc(cc(C(F)(F)F)c1)N2`, the IC50 in the test with A549, with CNE, in the test with SH-SY5Y, in the test with MCF7 and in the test with L02 was greater than 50 µM in each case.
For the molecule `c1cc2nc(n1)Nc1cc(cc(N3CCOCC3)c1)Nc1ccnc(n1)Nc1cc(cc(N3CCOCC3)c1)N2`, the IC50 with A549, in the test with CNE, with SH-SY5Y, in the test with MCF7 and in the test on L02 was greater than 50 µM in each case.
Consider `FC(F)(F)c1cc2cc(c1)Nc1nccc(n1)Nc1cc(cc(C(F)(F)F)c1)Nc1nccc(n1)N2`, for which the IC50 was determined as 2.05 µM in the test on A549; 15.6 µM in the test on CNE; 1.43 µM in the test on SH-SY5Y; 5.38 µM in the test on MCF7; 20.4 µM in the test with L02.
For `Fc1cnc2nc1Nc1cccc(c1)Nc1ncc(F)c(n1)Nc1cccc(c1)N2`, in that order: greater than 50 µM, greater than 50 µM, greater than 50 µM, greater than 50 µM and greater than 50 µM.
`FC(F)(F)c1cc2cc(c1)Nc1nc(ncc1Cl)Nc1cc(cc(C(F)(F)F)c1)Nc1nc(ncc1Cl)N2`: the IC50 in the test on A549, with CNE, in the test with SH-SY5Y, with MCF7 and in the test on L02 was greater than 50 µM in each case.
As to `CCOC(=O)c1cc2cc(c1)Nc1nc(ncc1Cl)Nc1cc(cc(C(=O)OCC)c1)Nc1nc(ncc1Cl)N2`, the IC50 in the test with A549, with CNE, with SH-SY5Y, in the test on MCF7 and in the test with L02 was greater than 50 µM in each case.
Consider `COc1cnc2nc1Nc1cc(cc(C(F)(F)F)c1)Nc1ncc(OC)c(n1)Nc1cc(cc(C(F)(F)F)c1)N2`, for which the IC50 in the test with A549, in the test on CNE, in the test with SH-SY5Y, in the test with MCF7 and with L02 was greater than 50 µM each time.
In the case of `Cc1cnc2nc1Nc1cccc(c1)Nc1ncc(C)c(n1)Nc1cccc(c1)N2`, the IC50 in the test with A549 worked out at 7.42 µM; in the test on CNE it was 23.7 µM; with SH-SY5Y, 17.5 µM; in the test on MCF7, 18.8 µM; with L02, 9.89 µM.
The like results for `COc1cnc2nc1Nc1cc(cc(N3CCOCC3)c1)Nc1ncc(OC)c(n1)Nc1cc(cc(N3CCOCC3)c1)N2` were, in that order, greater than 50 µM, greater than 50 µM, greater than 50 µM, greater than 50 µM and greater than 50 µM.
For `Brc1cc2cc(c1)Nc1nccc(n1)Nc1cc(Br)cc(c1)Nc1nccc(n1)N2`, in that order: 6.55 µM, greater than 50 µM, 2.96 µM, 9.24 µM and 47.9 µM.
The like results for `COc1cnc2nc1Nc1cccc(c1)Nc1ncc(OC)c(n1)Nc1cccc(c1)N2` were, in that order, greater than 50 µM, greater than 50 µM, greater than 50 µM, greater than 50 µM and greater than 50 µM.
Consider `Fc1cnc2nc1Nc1cccc(c1)Nc1ncc(Cl)c(n1)Nc1cccc(c1)N2`, for which the IC50 in the test on A549, with CNE, with SH-SY5Y, with MCF7 and with L02 was greater than 50 µM throughout.
Consider `c1cc2cc(c1)Nc1nccc(n1)Nc1cccc(c1)Nc1nccc(n1)N2`, for which the IC50 in the test with A549, in the test with CNE, in the test with SH-SY5Y, in the test on MCF7 and in the test on L02 was greater than 50 µM in each case.
Consider `COc1cnc2nc1Nc1cc(cc(N3CCCC3)c1)Nc1ncc(OC)c(n1)Nc1cc(cc(N3CCCC3)c1)N2`, for which the concentration for half-maximal inhibition (IC50) in the test on A549 came out at 1.6 µM; in the test on CNE, 35.7 µM; with SH-SY5Y, 2.05 µM; with MCF7, 1.45 µM; in the test on L02, 15.8 µM.
The like results for `Clc1cnc2nc1Nc1cccc(c1)Nc1ncc(Cl)c(n1)Nc1cccc(c1)N2` were, in that order, greater than 50 µM, greater than 50 µM, greater than 50 µM, greater than 50 µM and greater than 50 µM.
The like results for `Fc1cnc2nc1Nc1cc(cc(C(F)(F)F)c1)Nc1ncc(Cl)c(n1)Nc1cc(cc(C(F)(F)F)c1)N2` were, in that order, greater than 50 µM, greater than 50 µM, greater than 50 µM, greater than 50 µM and greater than 50 µM.

The IC50 is the concentration needed to halve the response being measured. High values mean weaker potency, low ones greater potency.
